The values that follow come from paper PMC2819655 (Bioorganic & medicinal chemistry, 2009).

Assay [1] relates to proteasome chymotrypsin-like activity. The settings on record: cited from earlier work.
The target in assay [2] is T1, 26S proteasome in MDA-MB-231 cell extract (Homo sapiens, UniProt P28074).
T1 sequence (P28074 60-263): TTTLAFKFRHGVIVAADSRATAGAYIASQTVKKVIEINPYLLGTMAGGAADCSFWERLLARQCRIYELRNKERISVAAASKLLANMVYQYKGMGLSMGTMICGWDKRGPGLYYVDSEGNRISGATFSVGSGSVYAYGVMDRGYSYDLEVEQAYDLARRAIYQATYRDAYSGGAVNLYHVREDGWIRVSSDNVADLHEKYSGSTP
In words: Proteasomal chymotrypsin-like activity in MDA-MB-231 cell extract. Format: biochemical. As to conditions: for change of proteasome inhibitory activity with COMT inhibitor DNC: lysate pre-treated with 10 μM DNC for 20 minutes, Fig. 3B; for inhibition of proteasomal activity: MDA-MB-231 cell lysate with high COMT activity, 1-10 μM, 2 h, Fig. 3A. An outline of the steps: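 MDA-MB-231 cell extract (5.7 μg; lysate with high COMT activity) incubated with 20 μM Suc-LLVY-AMC in 20 mM Tris–HCl pH 7.5 with test compound at various concentrations or solvent, 2 h, 37°C. Chymotrypsin-like activity was measured by fluorescence at 355/460 nm. In the COMT-blocked arm, the extract was pre-treated 20 min with 10 μM 3,5-dinitrocatechol, then co-incubated with test compound for 2 h.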

In assay [3] the target is T2, purified rabbit 20S proteasome (Oryctolagus cuniculus, UniProt G1T4Q9).
T2 sequence (G1T4Q9 60-263): T1 sequence (P28074 60-263) with E197D
The experiment in a line: Inhibition of purified 20S proteasome chymotrypsin-like activity. Format: biochemical. As to conditions: for proteasome inhibition: even at 50 μM, Fig. 2A. In short, it runs like this: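 Purified rabbit 20S proteasome (35 ng) incubated with 20 μM Suc-LLVY-AMC in 20 mM Tris–HCl pH 7.5, with test compound at various concentrations or solvent, for 2 h at 37°C. Chymotrypsin-like activity was read as fluorogenic substrate hydrolysis at 355 nm excitation and 460 nm emission.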

The test system of another assay is cancer cell lines. As to conditions: a number of cancer cell lines; cited from earlier work.
For the next assay, the system named is MDA-MB-231 cells. In words: MTT assay, cell proliferation. Format: cell-based, human. As to conditions: for inhibition of cell proliferation: MDA-MB-231, 25 to 50 μM, 24 h, MTT, Fig. 4; for cell growth inhibition compared to non-acetylated precursors 5 and 7: MDA-MB-231, Fig. 4. In short, it runs like this: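 MDA-MB-231 cells were grown in RPMI 1640 with 10% FBS and penicillin/streptomycin at 37°C, 5% CO2. Triplicate wells were treated with test compound (25 or 50 μM) for 24 h. The medium was aspirated, then MTT (1 mg/ml) was added for 3 h at 37°C. The formazan was dissolved in DMSO and absorbance read at 540 nm.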
For orientation: Formazan colour is commonly taken as a measure of viable cells.

Assay [4] relates to proteasome in MDA-MB-231 cells. In words: Accumulation of ubiquitinated proteins, Western blotting. Format: cell-based, human. The settings on record: MDA-MB-231, 50 μM, 22 hours, compared with compound 6 and Pro-EGCG (4), Fig. 6. In short, it runs like this: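 MDA-MB-231 cells (ATCC; RPMI 1640 with 10% FBS, penicillin/streptomycin; 37°C, 5% CO2) exposed to 50 μM test compound for 22 h. Extracted proteins were analysed by Western blot with antibodies against ubiquitinated proteins, with actin as loading reference.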
A general note: In western blotting, separated proteins are transferred to a membrane and probed.

Where a chain is given by its changes, count along the chain named.

One may read the IC50 as the concentration needed to halve the response being measured.

In the case of `O=C(O[C@@H]1Cc2c(O)cc(O)cc2O[C@@H]1c1cc(O)c(O)c(O)c1)c1cc(O)c(O)c(O)c1` [EGCG, (-)-Epigallocatechin-3-gallate, reference compound], the half-inhibitory concentration (IC50) in assay [1] (read-out: IC50, chymotrypsin-like activity of the proteasome in vitro, in vitro) is 86 to 194 nM. Besides, in assay [2], the “change of proteasome inhibitory activity with COMT inhibitor DNC” value (from here on “change of proteasome inhibitory activity”) is recorded as “improved”. For the same molecule, in assay [3] (Fig. 2), the “inhibition of proteasomal chymotryptic activity” value is “potently inhibited”.

On to `CC(=O)Oc1cc(OC(C)=O)c2c(c1)O[C@H](c1cc(OC(C)=O)c(OC(C)=O)c(OC(C)=O)c1)[C@H](OC(=O)c1cc(OC(C)=O)c(OC(C)=O)c(OC(C)=O)c1)C2` [compound 4, peracetate of (-)-EGCG], for which the “activity as a proteasome inhibitor” value in assay [1] is “not active”. Further, in the assay with cancer cell lines, the “growth inhibitory activity relative to EGCG” value is “enhanced growth inhibitory activity”. Also, in the assay with MDA-MB-231 cells, the “inhibition of cell proliferation” value lay within 0 to 32%.

In the case of `O=C(O[C@H]1Cc2ccccc2C[C@H]1OC(=O)c1cc(O)c(O)c(O)c1)c1cc(O)c(O)c(O)c1` [compound 5], in assay [2], the “inhibition of proteasomal activity” value is reported as 10-16% and the “change of proteasome inhibitory activity” value is “improved”.

`CC(=O)Oc1cc(C(=O)O[C@H]2Cc3ccccc3C[C@H]2OC(=O)c2cc(OC(C)=O)c(OC(C)=O)c(OC(C)=O)c2)cc(OC(C)=O)c1OC(C)=O` [compound 6]: in the assay on MDA-MB-231 cells, the “inhibition of cell proliferation” value is “about 50%”; the “cell growth inhibition compared to non-acetylated precursors 5 and 7” value is on record as “more potent”.

In the case of `O=C(O[C@H]1Cc2ccccc2C[C@H]1OC(=O)c1cc(O)cc(O)c1)c1cc(O)cc(O)c1` [compound 7], in assay [2], the “inhibition of proteasomal activity” value is given as 18-51% and the “change of proteasome inhibitory activity” value is “only slightly increased”.

For the molecule `CC(=O)Oc1cc(OC(C)=O)cc(C(=O)O[C@H]2Cc3ccccc3C[C@H]2OC(=O)c2cc(OC(C)=O)cc(OC(C)=O)c2)c1` [compound 8], the “accumulation of ubiquitinated proteins” value in assay [4] was “higher levels of ubiquitinated proteins”. In addition, in the assay on MDA-MB-231 cells, the “inhibition of cell proliferation” value was 70-79%; the “cell growth inhibition compared to non-acetylated precursors 5 and 7” value is recorded as “more potent”.

As to `O=C(O[C@H]1Cc2ccccc2C[C@H]1O)c1cc(O)c(O)c(O)c1` [compound 16], in assay [3], the proteasome inhibition result is on record as “not active”.

Turning to `O=C(O[C@H]1Cc2ccccc2C[C@H]1O)c1cc(O)cc(O)c1` [compound 21], in assay [3], the proteasome inhibition result is recorded as “not active”.
